From ChEMBL document CHEMBL3745654, “N-Alkylated arylsulfonamides of (aryloxy)ethyl piperidines: 5-HT(7) receptor selectivity versus multireceptor profile” (Bioorg Med Chem, 2016)

Key:
[1] = target: T1, 5-hydroxytryptamine receptor 1A (Homo sapiens, UniProt P08908); experiment: Displacement of [3H]-8-OH-DPAT from human 5-HT1A receptor expressed in HEK293 cells incubated for 1 hr; format: cell-based
T1 sequence (P08908 whole entry): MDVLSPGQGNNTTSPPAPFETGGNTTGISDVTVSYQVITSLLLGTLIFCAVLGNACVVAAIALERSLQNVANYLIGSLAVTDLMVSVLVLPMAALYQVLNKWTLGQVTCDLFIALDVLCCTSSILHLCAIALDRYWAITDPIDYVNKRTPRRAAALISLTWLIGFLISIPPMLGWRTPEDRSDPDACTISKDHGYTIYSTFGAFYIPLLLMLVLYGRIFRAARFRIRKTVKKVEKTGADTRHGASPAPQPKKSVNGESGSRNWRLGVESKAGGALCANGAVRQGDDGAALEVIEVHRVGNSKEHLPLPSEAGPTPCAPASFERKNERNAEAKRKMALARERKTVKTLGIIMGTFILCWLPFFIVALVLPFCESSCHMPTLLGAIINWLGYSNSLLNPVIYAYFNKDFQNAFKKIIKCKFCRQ
Procedure, shortened: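 Membranes from HEK293 cells stably expressing human 5-HT1A receptor, with [3H]-8-OH-DPAT (187 Ci/mmol). Buffer: 50 mM Tris-HCl, 0.1 mM EDTA, 4 mM MgCl2, pargyline, 0.1% ascorbate. Incubation 1 h at room temperature, then filtration. Non-specific binding defined with 5-HT. Triplicates at 7–8 concentrations. Ki by Cheng–Prusoff.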

[2] = target: T2, 5-hydroxytryptamine receptor 2A (Homo sapiens, UniProt P28223); experiment: Displacement of [3H]-ketanserin from human 5-HT2A receptor expressed in HEK293 cells incubated for 1 hr; format: cell-based
T2 sequence (P28223 whole entry): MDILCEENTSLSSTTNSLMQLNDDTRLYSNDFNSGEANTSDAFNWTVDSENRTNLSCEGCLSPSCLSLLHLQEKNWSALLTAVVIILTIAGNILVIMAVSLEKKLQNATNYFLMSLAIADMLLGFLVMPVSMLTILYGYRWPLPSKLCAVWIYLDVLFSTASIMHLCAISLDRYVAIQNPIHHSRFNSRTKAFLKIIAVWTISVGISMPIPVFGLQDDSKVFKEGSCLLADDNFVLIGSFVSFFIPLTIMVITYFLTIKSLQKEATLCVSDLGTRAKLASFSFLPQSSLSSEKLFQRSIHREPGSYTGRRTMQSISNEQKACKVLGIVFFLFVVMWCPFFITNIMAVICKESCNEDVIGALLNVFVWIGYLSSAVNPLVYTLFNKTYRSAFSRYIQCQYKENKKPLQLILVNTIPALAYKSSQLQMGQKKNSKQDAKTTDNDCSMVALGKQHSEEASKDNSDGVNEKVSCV
Procedure, shortened: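 Membranes from HEK293 cells stably expressing human 5-HT2A receptor, with [3H]-ketanserin (66.9 Ci/mmol). Incubation 1 h at 37 °C, then rapid filtration and counting. Triplicates at 7–8 concentrations (10^-11 to 10^-4 M). Ki by Cheng–Prusoff; means of at least three experiments.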

[3] = target: Histamine H1 receptor (Homo sapiens) (UniProt P35367); experiment: Displacement of [3H]-pyrilamine from human recombinant histamine H1 receptor expressed in HEK293 cells at 1 uM after 60 mins by Scintillation counting method; format: cell-based
Sequence of Histamine H1 receptor (Homo sapiens) (P35367 whole entry): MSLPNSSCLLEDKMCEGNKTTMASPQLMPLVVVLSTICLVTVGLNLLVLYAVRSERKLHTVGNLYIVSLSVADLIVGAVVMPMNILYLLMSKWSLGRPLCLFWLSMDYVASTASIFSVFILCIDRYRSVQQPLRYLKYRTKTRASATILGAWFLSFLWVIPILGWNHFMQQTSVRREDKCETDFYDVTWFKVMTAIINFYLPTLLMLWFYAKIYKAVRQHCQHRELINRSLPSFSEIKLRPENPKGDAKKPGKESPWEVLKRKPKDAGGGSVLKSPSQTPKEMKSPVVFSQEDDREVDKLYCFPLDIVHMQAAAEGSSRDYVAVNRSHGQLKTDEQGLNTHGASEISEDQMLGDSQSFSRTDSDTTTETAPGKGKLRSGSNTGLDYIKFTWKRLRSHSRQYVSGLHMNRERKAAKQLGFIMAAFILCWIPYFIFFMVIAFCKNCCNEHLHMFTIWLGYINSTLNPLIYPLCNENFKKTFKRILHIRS

[4] = target: T3, Muscarinic acetylcholine receptor M1 (Homo sapiens) (UniProt P11229); experiment: Displacement of [3H]-pirenzepine from human recombinant muscarinic M1 receptor expressed in CHO cells at 1 uM after 60 mins by Scintillation counting method; format: cell-based
T3 sequence (whole entry): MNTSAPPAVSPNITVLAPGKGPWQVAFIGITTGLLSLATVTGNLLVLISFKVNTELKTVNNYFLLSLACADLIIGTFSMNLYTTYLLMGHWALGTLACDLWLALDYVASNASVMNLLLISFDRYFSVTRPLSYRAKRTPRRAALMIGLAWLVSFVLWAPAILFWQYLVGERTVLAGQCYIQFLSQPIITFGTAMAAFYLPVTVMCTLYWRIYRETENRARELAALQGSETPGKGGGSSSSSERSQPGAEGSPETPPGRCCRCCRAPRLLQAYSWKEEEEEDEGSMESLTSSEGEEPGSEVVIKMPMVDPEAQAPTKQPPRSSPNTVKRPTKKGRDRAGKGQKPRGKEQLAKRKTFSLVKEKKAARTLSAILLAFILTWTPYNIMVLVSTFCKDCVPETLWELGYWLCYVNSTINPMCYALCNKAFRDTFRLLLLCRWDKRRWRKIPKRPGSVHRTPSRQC

[5] = target: T4, 5-hydroxytryptamine receptor 2C (Homo sapiens) (UniProt P28335); experiment: Displacement of [3H]-mesulergine from human recombinant serotonin 5-HT2C receptor expressed in HEK293 cells at 1 uM incubated for 120 mins by scintillation counting method; format: cell-based
T4 sequence (whole entry): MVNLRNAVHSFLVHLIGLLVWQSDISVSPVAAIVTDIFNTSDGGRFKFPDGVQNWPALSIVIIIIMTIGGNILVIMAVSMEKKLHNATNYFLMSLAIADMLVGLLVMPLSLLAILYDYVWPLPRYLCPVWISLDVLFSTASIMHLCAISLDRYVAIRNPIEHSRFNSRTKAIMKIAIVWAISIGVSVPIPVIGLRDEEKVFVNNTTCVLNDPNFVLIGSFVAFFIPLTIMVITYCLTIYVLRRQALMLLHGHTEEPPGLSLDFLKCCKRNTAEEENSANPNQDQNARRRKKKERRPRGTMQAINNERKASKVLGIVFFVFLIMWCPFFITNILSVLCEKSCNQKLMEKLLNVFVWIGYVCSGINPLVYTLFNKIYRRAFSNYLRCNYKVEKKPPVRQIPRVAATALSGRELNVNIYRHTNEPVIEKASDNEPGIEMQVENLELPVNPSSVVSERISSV

[6] = Drug metabolism in mouse liver microsomes assessed as retention time of hydroxylated metabolite at 20 uM at pH 7.4 incubated for 15 mins by UPLC/MS analysis in presence of NADPH; format: ADME; conditions: pH 7.4, 0.25 h
Procedure, shortened: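 Compound (20 µM) incubated with mouse liver microsomes (0.2 mg/ml) in 100 mM potassium phosphate, pH 7.4, 37 °C. Reaction started with NADPH-regenerating system; blank without NADPH run in parallel. Sampling at 5, 15, 30 and 60 min (some to 120 min), in duplicate. Levallorphan internal standard; UPLC/MS quantitation. t1/2 from ln % remaining vs time.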

[7] = target: T2, 5-hydroxytryptamine receptor 2A; experiment: Antagonist activity at human 5-HT2A receptor expressed in HEK293 cells assessed as inhibition of serotonin-induced inositol-1-phosphate accumulation at 1 uM after 30 mins by HTRF assay; format: functional, cell-based
Procedure, shortened: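 Cellular functional antagonist assay in HEK293 cells stably expressing human 5-HT2A receptor, run externally. Inhibition of control agonist response (serotonin 100 nM) measured with compound at 10^-6 M.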

D(2) dopamine receptor = D(2) dopamine receptor (Homo sapiens, UniProt P14416); experiment: Antagonist activity at human dopamine D2L receptor expressed in HEK293 cells assessed as inhibition of dopamine-induced cAMP level at 1 uM; format: functional, cell-based
Sequence of D(2) dopamine receptor (P14416 whole entry): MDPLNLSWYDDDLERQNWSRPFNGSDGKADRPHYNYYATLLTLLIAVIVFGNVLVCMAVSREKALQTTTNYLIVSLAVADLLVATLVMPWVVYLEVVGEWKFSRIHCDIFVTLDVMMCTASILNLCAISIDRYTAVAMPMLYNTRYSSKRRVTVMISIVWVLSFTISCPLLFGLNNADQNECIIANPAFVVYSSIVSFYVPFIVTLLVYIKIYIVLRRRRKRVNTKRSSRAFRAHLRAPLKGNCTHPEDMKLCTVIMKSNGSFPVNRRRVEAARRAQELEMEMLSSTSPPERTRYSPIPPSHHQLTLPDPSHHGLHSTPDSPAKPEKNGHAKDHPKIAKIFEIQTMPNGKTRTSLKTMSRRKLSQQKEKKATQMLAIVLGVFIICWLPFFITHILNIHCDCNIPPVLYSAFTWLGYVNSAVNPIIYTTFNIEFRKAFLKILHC
Procedure, shortened: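 Cellular functional cAMP antagonist assay in HEK293 cells, run externally. Inhibition of control agonist response (dopamine 30 nM) measured with compound at 10^-6 M.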

Mus musculus [8] = experiment: Toxicity in Swiss albino mouse assessed as effect on spontaneous locomotor activity at 1.25 mg/kg, ip dosed 60 mins before test measured after 2 to 6 mins; format: organism-based; conditions: in vivo
Mus musculus [9] = experiment: Antidepressant-like activity in ip dosed Swiss albino mouse assessed as reduction in immobility time dosed 60 mins before test measured after 6 mins by forced swim test; format: functional; conditions: read-out: MED
Procedure, shortened: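 Male Swiss albino mice (22–26 g), 7–12 per dose. Compounds dissolved in distilled water and given ip 60 min before test. Each mouse placed for 6 min in a glass cylinder with 10 cm of water at 23–25 °C. Immobility (floating with minimal movement) scored over the last 4 min by a blinded observer. One-way ANOVA with Bonferroni.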

## CN(C1CCN(CCOc2ccccc2C(C)(C)C)CC1)S(=O)(=O)c1cnn(C)c1
[1]
  Ki: 9630 nM
[2]
  Ki: 557 nM
[3]
  inhibition: < 64%
[4]
  inhibition: < 17%
[5]
  inhibition: < 17%
[6]
  Retention_time: 4.09 min

## CN(C1CCN(CCOc2ccccc2-c2ccccc2)CC1)S(=O)(=O)c1cnn(C)c1
[1]
  Ki: 80 nM
[2]
  Ki: 58 nM
[7]
  inhibition: 85%
D(2) dopamine receptor
  inhibition: 93%
[3]
  inhibition: < 64%
[4]
  inhibition: < 17%
[5]
  inhibition: < 17%

## Cn1cc(S(=O)(=O)N(CC2CC2)C2CCN(CCOc3ccccc3-c3ccccc3)CC2)cn1
[1]
  Ki: 159 nM
[2]
  Ki: 30 nM
[7]
  inhibition: 94%
D(2) dopamine receptor
  inhibition: 94%
[3]
  inhibition: < 64%
[4]
  inhibition: < 17%
[5]
  inhibition: < 17%
Mus musculus [8]
  Activity: Non-toxic
Mus musculus [9]
  minimal effective dose: 1.25 mg/kg

## Cn1cc(S(=O)(=O)N(CC2CC2)C2CCN(CCOc3ccccc3C(C)(C)C)CC2)cn1
[1]
  Ki: 17800 nM
[2]
  Ki: 1480 nM
[3]
  inhibition: < 64%
[4]
  inhibition: < 17%
[5]
  inhibition: < 17%
Mus musculus [8]
  Activity: Non-toxic
Mus musculus [9]
  minimal effective dose: 1.25 mg/kg
[6]
  Retention_time: 4.72 min
